Experimental data collected from several papers.
Compare with care: the assays were run in different laboratories.
rep methyltransferase: Replicase polyprotein 1ab, methyltransferase (rep, Severe acute respiratory syndrome coronavirus 2, UniProt P0DTD1)
rep main protease: Replicase polyprotein 1ab, main protease (rep, Severe acute respiratory syndrome coronavirus 2, UniProt P0DTD1)

[H]/N=C(\N/C(=N/[H])NCCCCCCNC(=N)NC(=N)Nc1ccc(Cl)cc1)Nc1ccc(Cl)cc1 — IC50 (rep methyltransferase; enzyme activity; inhibitor): 43.7 µM
COc1cc(-c2ccc(/N=N/c3ccc4c(S(=O)(=O)O)cc(S(=O)(=O)O)c(N)c4c3O)c(OC)c2)ccc1/N=N/c1ccc2c(S(=O)(=O)O)cc(S(=O)(=O)O)c(N)c2c1O — IC50 (rep main protease; enzyme activity; inhibitor): 9.82 µM
O=c1oc2cc(O)ccc2c2ccccc12 — Kd (rep main protease; binding; SPR): 52.7 µM
CN1Cc2ccccc2[C@@H]2c3cccc4[nH]cc(c34)C[C@H]21 — IC50 (rep main protease; enzyme activity; inhibitor): > 20 µM
COc1ccc(N(Cc2cc(Cl)cs2)C(=O)Cc2cncc3ccccc23)cc1 — Kd (rep main protease; binding; MST): 1.5 µM
COC(=O)c1c(NC(=O)c2cc3ccccc3o2)sc(C)c1C — IC50 (rep methyltransferase; enzyme activity; inhibitor): 22.8 µM
N=C(N)NN=C1C=CC(=NNC(N)=S)C=C1 — IC50 (rep main protease; enzyme activity; inhibitor): 9.3 µM
CSc1ccc(N(Cc2cc(Cl)cs2)C(=O)Cc2cncc3ccccc23)cc1 — Kd (rep main protease; binding; MST): 1.4 µM
CCOC(=O)c1c(NC(=O)c2cc3ccccc3o2)sc(C)c1C — IC50 (rep methyltransferase; enzyme activity; inhibitor): 27.9 µM
